This note sets out measurements from ChEMBL document CHEMBL1123542, “Alpha-adrenoreceptor reagents. 4. Resolution of some potent selective prejunctional alpha 2-adrenoreceptor antagonists” (J Med Chem, 1986).

The target in assay [1] is T1, Adrenergic receptor alpha-1 (Rattus norvegicus, UniProt P15823+P23944+P43140).
T1 sequence (P15823 whole entry): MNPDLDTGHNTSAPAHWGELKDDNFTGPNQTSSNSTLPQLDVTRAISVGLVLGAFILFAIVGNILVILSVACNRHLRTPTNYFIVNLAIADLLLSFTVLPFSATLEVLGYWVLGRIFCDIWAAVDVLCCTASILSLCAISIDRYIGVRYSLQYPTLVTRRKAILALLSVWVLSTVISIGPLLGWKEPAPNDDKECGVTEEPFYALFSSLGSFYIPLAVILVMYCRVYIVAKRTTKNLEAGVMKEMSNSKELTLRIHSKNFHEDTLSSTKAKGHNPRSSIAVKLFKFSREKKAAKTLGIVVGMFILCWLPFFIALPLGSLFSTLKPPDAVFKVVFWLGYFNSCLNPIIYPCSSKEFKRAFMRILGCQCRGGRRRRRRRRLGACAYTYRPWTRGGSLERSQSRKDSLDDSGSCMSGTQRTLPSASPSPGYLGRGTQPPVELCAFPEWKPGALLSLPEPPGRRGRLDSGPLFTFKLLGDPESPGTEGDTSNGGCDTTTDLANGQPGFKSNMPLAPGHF
T1 sequence (P23944 whole entry): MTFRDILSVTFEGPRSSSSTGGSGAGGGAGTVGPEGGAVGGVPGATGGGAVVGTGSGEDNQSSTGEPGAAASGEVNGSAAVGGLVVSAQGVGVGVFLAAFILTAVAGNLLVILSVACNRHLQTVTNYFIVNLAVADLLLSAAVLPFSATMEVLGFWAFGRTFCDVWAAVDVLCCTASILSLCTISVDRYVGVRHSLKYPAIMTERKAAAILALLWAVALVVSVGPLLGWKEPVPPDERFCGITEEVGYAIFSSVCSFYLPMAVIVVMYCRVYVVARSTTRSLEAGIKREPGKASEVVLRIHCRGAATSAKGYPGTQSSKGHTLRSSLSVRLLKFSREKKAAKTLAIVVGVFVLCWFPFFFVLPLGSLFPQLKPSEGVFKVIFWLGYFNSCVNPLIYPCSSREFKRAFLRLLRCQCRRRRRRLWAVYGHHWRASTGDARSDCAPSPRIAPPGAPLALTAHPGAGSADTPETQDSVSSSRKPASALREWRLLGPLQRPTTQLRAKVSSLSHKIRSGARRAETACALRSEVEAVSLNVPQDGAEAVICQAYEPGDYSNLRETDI
T1 sequence (P43140 whole entry): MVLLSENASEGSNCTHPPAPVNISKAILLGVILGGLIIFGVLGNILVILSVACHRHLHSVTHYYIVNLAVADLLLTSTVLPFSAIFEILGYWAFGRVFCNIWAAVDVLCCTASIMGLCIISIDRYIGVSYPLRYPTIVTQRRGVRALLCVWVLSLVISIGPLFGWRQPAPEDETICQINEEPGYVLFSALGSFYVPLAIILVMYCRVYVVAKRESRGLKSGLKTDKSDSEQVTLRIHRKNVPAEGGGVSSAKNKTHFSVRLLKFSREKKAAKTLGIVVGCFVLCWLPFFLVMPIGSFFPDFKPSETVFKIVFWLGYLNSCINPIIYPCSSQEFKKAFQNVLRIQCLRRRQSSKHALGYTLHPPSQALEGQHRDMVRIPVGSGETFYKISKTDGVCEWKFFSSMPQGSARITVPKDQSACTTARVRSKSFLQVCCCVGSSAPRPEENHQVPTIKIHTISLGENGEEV
The assay can be described thus: Displacement of [3H]prazosin from alpha-1 adrenergic receptor from rat brain cerebral cortex. Type of assay: tissue-based. The essentials:
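Rat cerebral cortical membranes. Ki (nM) from displacement of saturable [3H]prazosin binding at α1 sites.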
Background: In a radioligand displacement assay an active substance lowers the binding of a labelled ligand.

The test system of a further assay is Rattus norvegicus. The assay can be described thus: Compound was evaluated in vivo for the reversal of maximal inhibitory effect of clonidine at 100 ug/kg(iv) in pithed rat vas deferens preparation. In kind it is functional.
The target in assay [2] is T2, Adrenergic receptor alpha-2 (Rattus norvegicus, UniProt P22086+P19328+P22909).
T2 sequence (P22086 whole entry): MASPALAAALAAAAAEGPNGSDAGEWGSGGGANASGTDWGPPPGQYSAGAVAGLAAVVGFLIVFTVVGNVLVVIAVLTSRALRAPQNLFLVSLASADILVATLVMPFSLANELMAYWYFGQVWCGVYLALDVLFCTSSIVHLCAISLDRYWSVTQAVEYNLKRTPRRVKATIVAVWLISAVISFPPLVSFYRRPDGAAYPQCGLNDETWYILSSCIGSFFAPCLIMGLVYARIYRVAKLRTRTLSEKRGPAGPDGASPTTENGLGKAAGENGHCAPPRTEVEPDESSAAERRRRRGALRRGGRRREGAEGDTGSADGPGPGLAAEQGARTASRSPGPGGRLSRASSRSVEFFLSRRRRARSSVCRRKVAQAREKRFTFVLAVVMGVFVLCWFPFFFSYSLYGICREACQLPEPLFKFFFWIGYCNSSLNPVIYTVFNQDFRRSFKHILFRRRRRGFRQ
T2 sequence (P19328 whole entry): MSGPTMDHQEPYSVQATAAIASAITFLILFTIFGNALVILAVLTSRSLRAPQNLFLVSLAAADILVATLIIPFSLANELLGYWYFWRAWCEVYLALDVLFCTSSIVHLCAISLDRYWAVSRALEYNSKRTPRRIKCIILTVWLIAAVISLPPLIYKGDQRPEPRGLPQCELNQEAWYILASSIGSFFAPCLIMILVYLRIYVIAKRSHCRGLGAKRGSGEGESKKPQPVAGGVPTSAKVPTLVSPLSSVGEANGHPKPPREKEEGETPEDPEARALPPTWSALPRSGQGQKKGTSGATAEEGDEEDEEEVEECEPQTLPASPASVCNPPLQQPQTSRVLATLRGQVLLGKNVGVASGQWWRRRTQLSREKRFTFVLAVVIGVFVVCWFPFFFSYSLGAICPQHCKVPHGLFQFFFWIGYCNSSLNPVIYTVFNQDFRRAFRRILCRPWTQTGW
T2 sequence (P22909 whole entry): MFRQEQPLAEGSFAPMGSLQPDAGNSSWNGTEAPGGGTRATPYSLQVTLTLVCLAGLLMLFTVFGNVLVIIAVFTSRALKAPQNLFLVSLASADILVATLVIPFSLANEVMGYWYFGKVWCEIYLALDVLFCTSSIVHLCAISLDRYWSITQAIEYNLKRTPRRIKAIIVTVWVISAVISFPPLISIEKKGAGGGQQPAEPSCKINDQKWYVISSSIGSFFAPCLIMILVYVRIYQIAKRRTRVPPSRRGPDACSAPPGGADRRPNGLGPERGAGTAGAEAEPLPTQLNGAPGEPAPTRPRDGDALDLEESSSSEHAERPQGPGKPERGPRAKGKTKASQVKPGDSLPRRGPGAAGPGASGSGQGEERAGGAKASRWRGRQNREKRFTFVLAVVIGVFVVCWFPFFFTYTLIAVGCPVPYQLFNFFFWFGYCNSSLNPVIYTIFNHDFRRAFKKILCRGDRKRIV
The assay can be described thus: Displacement of [3H]idazoxan from alpha-2 adrenergic receptor from rat brain cerebral cortex. Type of assay: tissue-based. The essentials:
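Rat cerebral cortical membranes. Ki (nM) from displacement of saturable [3H]idazoxan binding at α2 sites.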

Assay [3] deals with Alpha-2 adrenergic receptor (Rattus norvegicus). Briefly: Compound was evaluated for its ability to antagonise the inhibitory activity of clonidine, relative to idazoxan at prejunctional alpha-2 adrenergic receptor in rat vas deferens.
Assay [4] concerns Alpha-1 adrenergic receptor (Rattus norvegicus). Briefly: Compound was evaluated for its ability to antagonise the inhibitory activity of phenylephrine, relative to idazoxan at postjunctional alpha-1 adrenergic receptor in rat anococcygeus.
Assay [5] has as its target T3, Adrenergic receptor alpha-1 (Rattus norvegicus) (UniProt P15823+P23944+P43140). Briefly: Compound was evaluated for the antagonist potency at postjunctional alpha-1 adrenergic receptor in pithed rat diastolic bp test. In kind it is functional. The gist of the method: (§1)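 Pithed rats; iv dose (μg/kg) giving a 2-fold shift (DR2) of the cirazoline dose-response curve on diastolic blood pressure. Separate groups, n = 6 minimum.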

Assay [6] concerns the target T4, Adenosine receptor A1 (Rattus norvegicus) (UniProt P25099).
T4 sequence (whole entry): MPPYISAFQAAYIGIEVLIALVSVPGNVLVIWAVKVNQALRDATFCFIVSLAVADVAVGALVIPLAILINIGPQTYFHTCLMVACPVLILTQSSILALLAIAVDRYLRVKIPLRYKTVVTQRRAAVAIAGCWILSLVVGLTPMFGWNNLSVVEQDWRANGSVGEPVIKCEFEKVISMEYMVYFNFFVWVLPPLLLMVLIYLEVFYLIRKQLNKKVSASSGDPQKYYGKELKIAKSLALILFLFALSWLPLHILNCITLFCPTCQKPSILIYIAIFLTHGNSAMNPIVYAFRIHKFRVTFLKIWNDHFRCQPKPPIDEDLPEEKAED
The assay can be described thus: Compound was evaluated for its ability to antagonise the inhibitory activity of phenylephrine, relative to idazoxan at postjunctional alpha-1 adrenergic receptor in rat anococcygeus. Type of assay: functional.

Assay [7] addresses T3, Adrenergic receptor alpha-1 (Rattus norvegicus). Briefly: Compound was evaluated for the antagonist potency at postjunctional alpha-1 adrenergic receptor in pithed rat diastolic bp test,. In kind it is functional. The essentials:
as §1

Assay [8] addresses Adenosine A2 receptor (Rattus norvegicus) (UniProt P29276+P30543). The assay can be described thus: Compound was evaluated for its ability to antagonise the inhibitory activity of clonidine, relative to idazoxan at prejunctional alpha-2 adrenergic receptor in rat vas deferens. Type of assay: functional, tissue-based.

The Ki is a dissociation constant, usually derived from enzyme kinetics or from competition with a known ligand.

As to `COC1(C2=NCCN2)COc2ccccc2O1` (single isomer, unassigned; (+)) [listing 1 of 2 here], the Ki came out at 27 nM in assay [1] and 0.36 nM in assay [2]. Further, the AD50 with Rattus norvegicus was 0.00225 mg/kg.

Turning to `C=C(C)C1(C2=NCCN2)COc2ccccc2O1` (single isomer, unassigned; (+)) [listing 1 of 2 here], the Ki was found to be 46439 nM in [1] and 8734 nM in [2]. Further, in the assay with Rattus norvegicus, the AD50 is above 14.444 mg/kg.

Regarding `CC1(C2=NCCN2)COc2ccccc2O1` (single isomer, unassigned; (+)) [listing 1 of 2 here], the Ki in assay [1] is 285 nM; in assay [2], 2.4 nM. Also, the AD50 in the assay on Rattus norvegicus turned out to be 0.0258 mg/kg.

As for `C=C(C)C1(C2=NCCN2)COc2ccccc2O1` (single isomer, unassigned; (+)) [listing 2 of 2 here], the Antagonist potency in [3] was found to be 0.0003; in assay [4], 0.03.

Turning to `CC1(C2=NCCN2)COc2ccccc2O1` (single isomer, unassigned; (+)) [listing 2 of 2 here], the results for the Antagonist potency in [3] and in assay [4] were 1.3 and 0.09, respectively.

In [5], `COC1(C2=NCCN2)COc2ccccc2O1` (single isomer, unassigned; (+)) [listing 2 of 2 here] showed an Antagonist potency of 58.9.

As to `COC1(C2=NCCN2)COc2ccccc2O1` (single isomer, unassigned; (-)) [listing 1 of 2 here], the inhibition constant (Ki) is listed as 6763 nM in assay [1] and 256 nM in assay [2]. Further, the AD50 with Rattus norvegicus amounted to 0.786 mg/kg.

For `CC1(C2=NCCN2)COc2ccccc2O1` (single isomer, unassigned; (-)) [listing 1 of 2 here], the results for the Ki in assay [1] and in assay [2] were 13329 nM and 487 nM, respectively. The AD50 in the assay with Rattus norvegicus was 2.567 mg/kg.

For `CC1(C2=NCCN2)COc2ccccc2O1` (single isomer, unassigned; (-)) [listing 2 of 2 here], the Antagonist potency in [3] was 0.005; in [6], below 0.023.

In assay [7], `COC1(C2=NCCN2)COc2ccccc2O1` (single isomer, unassigned; (-)) [listing 2 of 2 here] yielded an Antagonist potency of 12800.

As to `COC1(C2=NCCN2)COc2ccccc2O1` (stereo in doubt; 4) [listing 1 of 2 here], the inhibitory constant (Ki) in assay [1] was determined as 66 nM; in [2] it was 0.8 nM. In the assay with Rattus norvegicus, the AD50 is 0.00268 mg/kg.

The compound `COC1(C2=NCCN2)COc2ccccc2O1` (stereo in doubt; 4) [listing 2 of 2 here] showed an Antagonist potency in assay [5] of 176.

For the compound `CC1(C2=NCCN2)COc2ccccc2O1` (stereo in doubt; 7) [listing 1 of 2 here], the Ki in [1] is given as 449 nM; in assay [2], 4.4 nM. Also, in the assay on Rattus norvegicus, the AD50 is 0.0527 mg/kg.

Consider `CC1(C2=NCCN2)COc2ccccc2O1` (stereo in doubt; 7) [listing 2 of 2 here], for which the Antagonist potency in [8] stood at 0.67; in [4], 0.28.

For the compound `C=C(C)C1(C2=NCCN2)COc2ccccc2O1` (stereo in doubt; 10) [listing 1 of 2 here], the values for the Ki in [1] and in [2] were 1794 nM and 16.3 nM, respectively. For the same compound, the AD50 with Rattus norvegicus stood at 0.0712 mg/kg.

`C=C(C)C1(C2=NCCN2)COc2ccccc2O1` (stereo in doubt; 10) [listing 2 of 2 here]: the Antagonist potency stood at 0.4 in [3] and 0.07 in assay [4].

With `C=C(C)C1(C2=NCCN2)COc2ccccc2O1` (stereo in doubt; 12) [listing 1 of 2 here], the inhibitory constant (Ki) was 1473 nM in assay [1] and 8 nM in assay [2]. Besides, the AD50 in the assay with Rattus norvegicus was determined as 0.0539 mg/kg.

`C=C(C)C1(C2=NCCN2)COc2ccccc2O1` (stereo in doubt; 12) [listing 2 of 2 here]: the Antagonist potency was 0.8 in assay [3] and 0.6 in assay [4].
